According to ChEMBL document CHEMBL1129385, “Aspartic acid conjugates of 2-(3,4-dichlorophenyl)-N-methyl-N-[(1S)-1(3-aminophenyl)-2-(1-pyrrolidi nyl) ethyl]acetamide: kappa opioid receptor agonists with limited access to the central nervous system” (J Med Chem, 1996):

Columns and labels:
[1] = tested on: Mus musculus; test: Peak time for Antinociception writhing(min) by icv administration in mice.; type: functional
[2] = tested on: Mus musculus; test: Peak time for Antinociception Tail-flick(min) by iv administration in mice.; type: functional
[3] = target: Mu-type opioid receptor (Cavia porcellus, UniProt P97266); test: Compound was tested for the binding affinity and selectivity by competitive inhibition of radioligands on opioid Mu receptor in guinea pig brain membranes; type: cell membranes, Membrane
Procedure, shortened: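 Competition binding in guinea pig brain membranes for μ opioid sites against 2 nM [³H]DAMGO, using a modified Werling method. Ki values are arithmetic means of three experiments.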

[4] = species: Mus musculus; test: Compound was tested for their agoinst potencies on the electrically stimulated mouse vas deferens.; type: functional
[5] = tested on: Mus musculus; test: Peak time for Antinociception Tail-flick(min) by icv administration in mice.; type: functional
[6] = tested on: Mus musculus; test: Compound was evaluated for Antinociceptive potencies in mice for in vivo activity in mouse tail-flick by icv administration; type: functional; settings: central
[7] = tested on: Mus musculus; test: Compound was evaluated for Antinociceptive potencies in mice for in vivo activity Mouse abdominal stretch assay by icv administration; type: functional; settings: Abdomen, central
[8] = tested on: Mus musculus; test: Peak time for Antinociception writhing(min) by iv administration in mice.; type: functional
[9] = target: T1, Kappa-type opioid receptor (Cavia porcellus, UniProt P41144); test: Compound was tested for the binding affinity and selectivity by competitive inhibition of radioligands on opioid kappa receptor in guinea pig brain membranes; type: cell membranes, Membrane
Procedure, shortened: (§1)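 Competition binding in guinea pig brain membranes for κ opioid sites against 1 nM [³H]U69,593, using a modified Werling method. Ki values are arithmetic means of three experiments.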

[10] = species: Cavia porcellus; test: Compound was tested for their agoinst potencies on the electrically stimulated Guinea pig ileal longitudinal muscle preparation.; type: functional; settings: Muscle tissue
[11] = tested on: Mus musculus; test: Compound was evaluated for Antinociceptive potencies in mice for in vivo activity in Analgesic activity in the second phase of the mouse formalin assay by iv administration; type: functional
[12] = tested on: Mus musculus; test: Compound was evaluated for Antinociceptive potencies in mice for in vivo activity in mouse tail-flick by iv administration; type: functional
[13] = target: T1, Kappa-type opioid receptor; test: Compound was tested for the binding affinity and selectivity by competitive inhibition of radioligands on Opioid receptor kappa 1 in guinea pig brain membranes; type: cell membranes, Membrane; procedure, shortened: as §1

| SMILES | Time [1] | Time [2] | Ki [3] | IC50 [4] | Time [5] | ED50 [6] | ED50 [7] | Time [8] | Ki [9] | IC50 [10] | ED50 [11] | ED50 [12] | Ki [13] |
| --- | --- | --- | --- | --- | --- | --- | --- | --- | --- | --- | --- | --- | --- |
| CN(C(=O)Cc1ccc(Cl)c(Cl)c1)[C@H](CN1CCCC1)c1cccc(NC(=O)[C@@H](N)CC(=O)O)c1 | 10 min | 20 min | 462 nM | 2.49 nM | 30 min | 0.335 µmol/kg | 0.0068 µmol/kg | 10 min | 0.34 nM | 0.84 nM | 0.01 µmol/kg | 0.85 µmol/kg |  |
| CN(C(=O)Cc1ccc(Cl)c(Cl)c1)[C@H](CN1CCCC1)c1cccc(NC(=O)C[C@H](N)C(=O)O)c1 | 30 min | 30 min |  | 6.36 nM | 30 min | 0.502 µmol/kg | 0.011 µmol/kg | 10 min |  | 0.55 nM |  | 5.12 µmol/kg |  |
| CN(C(=O)Cc1ccc(Cl)c(Cl)c1)[C@H](CN1CCCC1)c1cccc(NC(=O)[C@H](N)CC(=O)O)c1 | 10 min |  | 280 nM | 4.06 nM |  |  | 0.046 µmol/kg | 10 min |  | 4.59 nM | 1.05 µmol/kg |  | 1.2 nM |
